The record followed here is ChEMBL document CHEMBL1944564, “Discovery of a novel and potent class of F. tularensis enoyl-reductase (FabI) inhibitors by molecular shape and electrostatic matching” (J Med Chem, 2012).

As a reminder, the IC50 is the concentration that gives 50% inhibition. In general, inhibition refers to the relative decrease from the control value, in per cent. The term MIC denotes the lowest concentration that inhibits growth of the organism.

Experiment [1] is described as follows: Inhibition of N-terminus His-tagged Francisella tularensis subsp. Tularensis Schu4 […] expressed in Escherichia coli […] cells assessed as conversion of crotonyl-CoA and NADH to butyryl-CoA and NAD+ preincubated for 30 mins by measured fluorescence analysis. More on the design: species or system Francisella tularensis subsp. tularensis SCHU S4. The essentials:
(§1)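 Recombinant N-terminal His-tagged F. tularensis FabI, expressed in E. coli BL21(DE3) and purified by Ni-affinity and size exclusion to >98%, was used at 0.2 μM. Inhibitor in DMSO was preincubated 30 min, then 200 μM crotonyl-CoA was added. The rate of decrease in NADH fluorescence (ex 340/em 450 nm) gave % inhibition versus a DMSO control.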

The test system of the next experiment is DL21 (DE3). The experiment in a line: Inhibition of N-terminus His-tagged Francisella tularensis subsp. Tularensis Schu4 […] expressed in Escherichia coli […] cells assessed as conversion of crotonyl-CoA and NADH to butyryl-CoA and NAD+ preincubated at 100 uM for 30 mins by fluorescence analysis. As to conditions: Francisella tularensis subsp. tularensis SCHU S4. In a few lines:
as §1

For a further experiment, the system named is Francisella tularensis. The experiment in a line: Antibacterial activity against Francisella tularensis after overnight incubation. Format: functional.
For another experiment, the system named is Bacillus anthracis. The experiment in a line: Antibacterial activity against Bacillus anthracis after overnight incubation. Format: functional.
Experiment [2] concerns Escherichia coli. The experiment in a line: Antibacterial activity against Escherichia coli BW251113 harboring TolC deletion mutation after overnight incubation. Type of experiment: functional.
Another experiment relates to Yersinia pestis. Put plainly: Antibacterial activity against Yersinia pestis after overnight incubation. Type of experiment: functional.
For experiment [3], the system named is Staphylococcus aureus. Put plainly: Antibacterial activity against methicillin-resistant Staphylococcus aureus after overnight incubation. Type of experiment: functional. The essentials:
(§2)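 Broth microdilution in LB with 2-fold serial dilutions of compound and ciprofloxacin as control.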

The subject of experiment [4] is Staphylococcus aureus. The experiment in a line: Antibacterial activity against Staphylococcus aureus after overnight incubation. Format: functional. The essentials:
as §2

Experiment [5] has as its system Escherichia coli. The experiment in a line: Antibacterial activity against Escherichia coli BW251113 after overnight incubation. Format: functional. The essentials: as §2

In brackets after ≈: the same amount, converted by molar mass. Some results are limits rather than exact numbers.

With `Cc1cc2ncn(C(=O)c3cccc(Cl)c3)c2cc1C`, the IC50 in experiment [1] was over 100 µM.
In the case of `Clc1ccc(Cn2cnc3ccccc32)cc1`, the half-maximal inhibitory concentration (IC50) in experiment [1] turned out to be 27 µM. The inhibition with DL21 (DE3) stood at 70%.
Take `Brc1ccc(Cn2cnc3ccccc32)cc1`: the IC50 in [1] was 27.4 µM.
As for `Nc1nc2ccccc2n1Cc1ccc(Cl)cc1`, the concentration for half-maximal inhibition (IC50) in experiment [1] was over 100 µM.
On the same count and under the same terms, to `O=C(c1ccc(Cl)cc1)n1cnc2ccccc21` belongs over 100 µM; to `Clc1cccc(Cn2cnc3ccccc32)c1`, 85 µM.
As for `Cc1cc2ncn(Cc3ccc(Cl)c(Cl)c3)c2cc1C`, the 50% inhibitory concentration (IC50) in experiment [1] came out at 0.3 µM. Moreover, the minimum inhibitory concentration (MIC) was 7.8 µg/mL (≈ 25.6 µM) against Francisella tularensis; 9.4 µg/mL (≈ 30.8 µM) with Bacillus anthracis; 6.25 µg/mL (≈ 20.5 µM) in the experiment on Escherichia coli [2]; at least 50 µg/mL with Yersinia pestis; 50 µg/mL (≈ 164 µM) with Staphylococcus aureus [3]; 25 µg/mL (≈ 81.9 µM) against Staphylococcus aureus [4]. This molecule returned an MIC in the experiment on Escherichia coli [5] of over 200 µg/mL.
For the molecule `O=C(NC(=O)c1cc(-c2ccc(Cl)cc2)oc1C(F)(F)F)c1ccccc1O`, the inhibition in the experiment with DL21 (DE3) was determined as 39%.
In the case of `c1ccc(Cn2cnc3ccccc32)cc1`, the IC50 in experiment [1] is over 100 µM.
In the case of `Cc1cc2ncn(Cc3ccc(Cl)cc3)c2cc1C`, the 50% inhibitory concentration (IC50) in [1] turned out to be 0.3 µM. Besides, the MIC in the experiment on Francisella tularensis was 15.6 µg/mL (≈ 57.6 µM); against Bacillus anthracis, over 50 µg/mL; against Escherichia coli [2], 12.5 µg/mL (≈ 46.2 µM); in the experiment on Yersinia pestis it was over 50 µg/mL; against Staphylococcus aureus [4], over 50 µg/mL; against Escherichia coli [5], over 50 µg/mL.
Turning to `Nc1ncc(Cc2ccc(Cl)cc2)s1`, the IC50 in [1] turned out to be 63 µM. For the same molecule, the inhibition in the experiment on DL21 (DE3) came to 49%.
Turning to `Cc1nc2ccccc2n1Cc1ccc(Cl)c(Cl)c1`, the concentration for half-maximal inhibition (IC50) in [1] was determined as 3.2 µM. For the same molecule, the MIC with Francisella tularensis is 9.4 µg/mL (≈ 32.3 µM); against Bacillus anthracis, 25 µg/mL (≈ 85.9 µM); against Escherichia coli [2], 25 µg/mL (≈ 85.9 µM); in the experiment on Yersinia pestis, at least 50 µg/mL; against Staphylococcus aureus [4] it was 50 µg/mL (≈ 172 µM); against Escherichia coli [5] it was 50 µg/mL (≈ 172 µM).
Regarding `Cc1cc2ncn(Cc3ccc(Cl)cc3Cl)c2cc1C`, in experiment [1], the IC50 amounted to 0.7 µM. Further, the minimum inhibitory concentration (MIC) is 4.3 µg/mL (≈ 14.1 µM) against Francisella tularensis; over 38 µg/mL in the experiment with Bacillus anthracis; 19 µg/mL (≈ 62.3 µM) against Escherichia coli [2]; over 38 µg/mL with Yersinia pestis; 38 µg/mL (≈ 125 µM) against Staphylococcus aureus [3]; 38 µg/mL (≈ 125 µM) in the experiment on Staphylococcus aureus [4]. Besides, in the experiment on Escherichia coli [5], the minimum inhibitory concentration (MIC) was over 200 µg/mL.
For `Fc1ccc(Cn2cnc3ccccc32)cc1`, the IC50 in [1] was over 100 µM.
Still for that read-out and setting: to `Cc1ccc(Cn2cnc3ccccc32)cc1` belongs 90 µM; to `COc1ccc(Cn2cnc3ccccc32)cc1`, 38 µM.
The same measure, in the same setting: under `Clc1ccc(Cn2cnc3ccccc32)c(Cl)c1` stands 22 µM.
As for `Clc1ccc(Cn2cnc3ccccc32)cc1Cl`, in experiment [1], the concentration for half-maximal inhibition (IC50) amounted to 4.7 µM. The MIC is 17.2 µg/mL (≈ 62.1 µM) against Francisella tularensis; 50 µg/mL (≈ 180 µM) in the experiment on Bacillus anthracis; 25 µg/mL (≈ 90.2 µM) in the experiment on Escherichia coli [2]; 25 µg/mL (≈ 90.2 µM) with Yersinia pestis; 50 µg/mL (≈ 180 µM) in the experiment on Staphylococcus aureus [3]; 50 µg/mL (≈ 180 µM) in the experiment on Staphylococcus aureus [4]. In addition, the MIC in the experiment with Escherichia coli [5] is over 200 µg/mL.
